# Published values collected from several papers.
# Each line is one published result; the experiments were not run side by side.
# Target: SRSF protein kinase 2 (SRPK2, Homo sapiens, UniProt P78362)
SMILES,assay,conditions,endpoint,result
CC(C)(O)[C@H]1CC[C@H](Nc2ccc3ncc(-c4cccc(C(F)(F)F)c4)n3n2)CC1,"enzyme activity, inhibitor",1 µM,remaining activity,94.5%
CCN(CC)CCNC(=O)c1c(C)[nH]c(/C=C2\C(=O)Nc3ccc(F)cc32)c1C,"enzyme activity, inhibitor",10 µM,inhibition,37%
CCOCCn1cc(C(=O)Nc2ccc(-n3nc(-c4cccnc4)cc3C(F)(F)F)cn2)ccc1=O,"cell-free assay, competition with immobilised ligand",1 µM,remaining binding,100%
Cn1c2c(c3ccc(Cl)c(Cl)c31)C(C#N)C1(CCCCC1)NC2=O (racemic),"thermal stability, DSF",10 µM,ΔTm,0.2 °C
CC(C1CC1)n1cnc2c(NCc3cccc(C(F)(F)F)c3)nc(NCCN(C)C)nc21 (centres unmarked),"enzyme activity, inhibitor",5 µM,inhibition,> 50%
O=C(Nc1cnn(-c2csc(C(=O)NC3COC3)c2)c1)Nc1ccccc1Cl,"enzyme activity, inhibitor",5 µM,remaining activity,95.6%
CNC(=O)Nc1ccc2c(c1)[C@@]1(CC2)OC(=O)N(CC(=O)N(Cc2ccc(F)cc2)[C@@H](C)C(F)(F)F)C1=O,"cell-free assay, competition with immobilised ligand",1 µM,remaining binding,100%
CC(C)(C)c1nc2c(s1)c1nc(N)ncc1c1ccc(NS(=O)(=O)c3c(F)cccc3F)c(F)c12,"enzyme activity, inhibitor, radiometric",1 µM,remaining activity,108%
CCN1CCC2(CC1)NC(=O)c1c(c3ccc(Cl)c(Cl)c3n1C)C2C#N (racemic),"thermal stability, DSF",10 µM,ΔTm,0.5 °C
Cc1ccc(C(=O)Nc2ccc(CN3CCN(C)CC3)c(C(F)(F)F)c2)cc1C#Cc1cnc2cccnn12,"enzyme activity, inhibitor",23.5 nM,remaining activity,94%
CN(C)CC#Cc1ccc(OCCCc2sc(N3CCc4cccc(C(=O)Nc5nc6ccccc6s5)c4C3)nc2C(=O)O)c(F)c1,"cell-free assay, competition with immobilised ligand",1 µM,remaining binding,100%
Cn1c2c(Cl)c(Cl)ccc2c2cc(N)[nH]c(=O)c21,"thermal stability, DSF",10 µM,ΔTm,0.1 °C
Cc1cnc(NC2CCOCC2)nc1-n1cnc(C(=O)NC(CN)c2cc(F)cc(Cl)c2)c1 (centres unmarked),"enzyme activity, inhibitor, radiometric",1 µM,remaining activity,101%
CN1CCN(c2cnc3c(C4CCN(C(=O)c5ccc(OC(F)(F)F)cc5N)CC4)ncnc3c2)CC1,"cell-free assay, competition with immobilised ligand",1 µM,remaining binding,78%
COc1cc2ncnc(Nc3ccc(Oc4ccccc4)c(C)c3C)c2cc1OC,"enzyme activity, inhibitor",1 µM,inhibition,-3%
C[C@@H](c1cccc(C#N)c1)n1cc(Cl)cc(C(N)=O)c1=N,"cell-free assay, competition with immobilised ligand",1 µM,remaining binding,100%
Cn1c2c(c3ccc(Cl)c(Cl)c31)C(C#N)C(C)(C)NC2=O (centres unmarked),"thermal stability, DSF",10 µM,ΔTm,0.6 °C
CCOc1cc(-c2nncn2C)ccc1Nc1ncc2cc(C)nc(NCC(C)(C)C)c2n1,"enzyme activity, inhibitor, FRET",1 µM,inhibition,< 15%
Cn1c2c(c3ccc(Cl)c(Cl)c31)C(C#N)C1(CCNCC1)NC2=O (racemic),"thermal stability, DSF",10 µM,ΔTm,2.4 °C
CNC(=O)c1cc(Oc2ccc(NC(=O)Nc3ccc(Cl)c(C(F)(F)F)c3)cc2)ccn1,"enzyme activity, inhibitor",10 µM,inhibition,12%
O=C1Nc2ccc(Cl)cc2C1=Cc1cc(Cl)c(O)c(Cl)c1,cell-free assay,0.5 µM,remaining signal,95.2%
CN1CCC2(CC1)NC(=O)c1c(c3ccc(Cl)c(Cl)c3n1C)C2C#N (racemic),"thermal stability, DSF",10 µM,ΔTm,0.7 °C
CNC(=O)c1ccc(Nc2ncc(C(F)(F)F)c(NCc3nccnc3N(C)S(C)(=O)=O)n2)cc1,"cell-free assay, competition with immobilised ligand",0.1 µM,remaining binding,100%
Cc1cc(NC(=O)c2cccc3cc(-c4cccc5[nH]nc(N)c45)ccc23)ccc1F,"enzyme activity, inhibitor",0.1 µM,activity vs control,103%
Nc1ncnc2occ(-c3ccc(NC(=O)Nc4cc(C(F)(F)F)ccc4F)cc3)c12,"cell-free assay, inhibitor",20 µM,remaining signal,100%
COc1cc(-c2cc(-c3ccc(N4CCNCC4)cc3)cnc2C)cc(OC)c1OC,"enzyme activity, inhibitor",0.1 µM,inhibition,2%
O=C(Nc1cnn(-c2csc(C(=O)NC3COC3)c2)c1)Nc1c(F)cccc1Cl,"enzyme activity, inhibitor",5 µM,remaining activity,94%
N#CCCc1ccc2c(c1)-c1[nH]c3ccc([N+](=O)[O-])cc3c1CC(=O)N2,cell-free assay,0.5 µM,remaining signal,109%
C[C@@H]1CN(c2cc(-c3n[nH]c4ccc(OC5(C)CC5)cc34)ncn2)C[C@H](C)O1,"cell-free assay, competition with immobilised ligand",0.1 µM,remaining binding,79%
Cn1c2c(Cl)c(Cl)ccc2c2cc[nH]c(=O)c21,"thermal stability, DSF",10 µM,ΔTm,-0.2 °C
Cc1ccc(Nc2nccc(N(C)c3ccc4c(C)n(C)nc4c3)n2)cc1S(N)(=O)=O,"enzyme activity, inhibitor",10 µM,inhibition,4%
CNCc1ccccc1-c1csc([C@@H](C)Nc2nc(C)nc3cc(OC)c(OC)cc23)c1,"cell-free assay, competition with immobilised ligand",1 µM,remaining binding,61%
